# bIAP inhibitor = bovine intestinal alkaline phosphatase inhibitors, primary screen, selectivity assay for TNAP inhibitor project, biochemical, bovine IAP, CDP-star luminescence; alkaline phosphatase, intestinal [Bos taurus]; purified bovine IAP, 30 min; inhibition, % at 20 µM; 190,000 tested, under 10 active; AID 1019, 2008;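 active = over 50% inhibition of intestinal alkaline phosphatase at 20 µM in the single-dose screen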
#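 Assay system: bovine IAP enzyme; medium: DEA buffer 100 mM, pH 9.8, with MgCl2 1.0 mM, ZnCl2 0.02 mM; doses: 20 µM single dose; incubation: enzyme reaction for 30 min at room temperature; detection: CDP-star luminescence signal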
# mIAP inh = inhibitors of mouse IAP, primary screen, biochemical, luminescence, uHTS; 0.2% of 330,000 active; purified mouse IAP, CDP-Star luminescence, 30 min; AID 2806, 2010; inhibition, % at 10 µM; intestinal alkaline phosphatase [Mus musculus];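 active = inhibition of at least 40% at 10 µM in the primary screen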;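 note: plate controls were DMSO with enzyme for no effect and no enzyme wells for full effect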
# mIAP activ = activators of mouse IAP, primary screen, biochemical, luminescence, uHTS. intestinal alkaline phosphatase [Mus musculus]. muIAP, CDP-Star luminescence, 30 min; hits give high values; 1 = vehicle-only enzyme signal, 0 = enzyme-free wells. activation factor at 10 µM. 0.24% of 330,000 active. AID 2805, 2010;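 active = activation factor of at least 2 at 20 µM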
#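 Assay system: mouse IAP enzyme / Compound: DMSO-dissolved test compounds / Timing: 30 min, room temperature / Measured by: luminescence from enzymatic CDP-Star hydrolysis / Control set: DMSO-only wells, enzyme-free buffer wells as negative control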
# hIAP activ = human IAP activators, primary screen, biochemical, luminescence, uHTS; Intestinal-type alkaline phosphatase (Homo sapiens), P09923; purified human IAP, CDP-Star luminescence, 30 min; hits give high values; 1 = vehicle-only enzyme, 0 = enzyme-free background; activation factor at 10 µM; 0.16% of 330,000 active;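 active = activation factor of the enzyme at least 2-fold when tested at 20 µM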
# Target sequence (P09923 whole entry, looked up): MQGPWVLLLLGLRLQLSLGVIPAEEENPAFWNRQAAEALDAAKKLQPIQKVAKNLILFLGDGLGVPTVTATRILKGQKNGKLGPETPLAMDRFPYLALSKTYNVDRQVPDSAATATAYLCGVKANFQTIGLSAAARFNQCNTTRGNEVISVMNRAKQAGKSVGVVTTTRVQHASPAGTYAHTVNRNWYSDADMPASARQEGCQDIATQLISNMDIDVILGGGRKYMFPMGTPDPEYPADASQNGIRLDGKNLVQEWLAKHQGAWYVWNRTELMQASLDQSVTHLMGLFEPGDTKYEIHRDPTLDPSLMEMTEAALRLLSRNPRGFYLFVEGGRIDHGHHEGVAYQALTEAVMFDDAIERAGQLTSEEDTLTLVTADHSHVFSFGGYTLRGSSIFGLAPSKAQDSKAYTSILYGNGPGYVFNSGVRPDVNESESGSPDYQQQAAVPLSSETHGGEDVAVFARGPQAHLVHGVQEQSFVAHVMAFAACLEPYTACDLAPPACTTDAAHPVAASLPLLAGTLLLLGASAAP
# bIAP act = bovine intestinal alkaline phosphatase activators, primary screen, biochemical, bovine IAP, CDP-star luminescence; alkaline phosphatase, intestinal [Bos taurus]; activation factor at 20 µM; AID 1016, 2008; purified bovine IAP, 30 min; hits give high values; fold of DMSO-control signal, blank-subtracted; 0.17% of 200,000 active;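 active = activation factor of 2 or more at 20 µM, a signal rise over negative controls twice the positive control's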
# hIAP inh = human IAP inhibitors, primary screen, biochemical, luminescence, uHTS. Intestinal-type alkaline phosphatase (Homo sapiens), P09923. purified IAP, CDP-Star luminescence, 30 min. inhibition, % at 10 µM. 0.12% of 330,000 active. AID 2544, 2010;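 active = inhibition reaching a set limit with compound at 10 µM in the primary screen, cut at about 35% in these data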;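 note: plate controls were DMSO wells with enzyme for no effect and no-enzyme buffer wells for full effect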
# Starred values were filed as active, the others as inactive; i = inactive; nt = no result given. A selection: hits, their analogues and other compounds. The true share with any hit is near 0.79%.
SMILES,bIAP inhibitor,mIAP inh,mIAP activ,hIAP activ,bIAP act,hIAP inh
C[C@H](CO)N1C[C@H](C)[C@@H](CN(C)C(=O)NC2CCCCC2)Oc2ccc(NC(=O)Nc3ccc(C(F)(F)F)cc3)cc2C1=O,nt,-130.4,2.3*,1.1,nt,-10.3
Cc1c(C)n(Cc2ccccc2)c2ccc(C(=O)O)cc12,nt,1.8,0.982,0.984,nt,1.6
C=CCN(CC=C)C(=O)C1CCN(S(=O)(=O)c2ccc(N3CCCC3=O)cc2)CC1,nt,2.7,0.973,1.17,nt,-17.4
CCOC(=O)c1cc2sccc2n1CC(=O)C(C)(C)C,8.3,-4.7,1.05,1.05,0.9,-5.4
COCCCNC(=O)C(C)N1c2cccc3cccc(c23)S1(=O)=O (stereo unspecified),nt,-4.1,1.04,1.21,nt,-21.0
O=C(NC(=S)NNC(=O)c1ccc(Cl)cc1Cl)c1cccnc1,-2.9,27.2,0.728,1.05,1,-5.0
COc1cccc(COc2ccccc2C2Nc3ccc(Br)cc3C(=O)N2NC(=O)c2ccncc2)c1 (stereo unspecified),-4.5,15.8,0.842,1.09,1,-8.6
C[C@H](NC(=O)c1[nH]cnc1C(=O)Nc1ccon1)c1ccccc1,nt,15.1,0.849,1.8,nt,-79.6
COc1cc(NC(=O)C2CCN(S(=O)(=O)c3ccc(Cl)cc3)CC2)ccc1-n1cnnn1,-16.7,-130.8,2.31*,1.32,1.2,-32.0
Cc1ccc(NC(=O)CNC(=O)C2CCCCC2)nc1,nt,-0.6,1.01,0.979,nt,2.1
CCOC(=O)CN1NC2(CCCCC2)NC1=S,22.9,50.7*,0.493,1.12,0.8,-12.3
CCCCN1C(=O)C2(NNc3ccccc3O2)c2ccccc21 (stereo unspecified),-169.0,5.3,0.947,0.755,2.7*,24.5
CCN(CC)CCn1c(NCc2nc3ccccc3n2Cc2ccccc2)nc2ccccc21,-100.8,-45.0,1.45,0.96,2*,4.0
O=C(CNC(=O)c1cccc(Cl)c1)NCCCSc1ccccc1,nt,-7.9,1.08,1.11,nt,-11.2
C#CCOCCOCCOCCNc1nc(N2CCN(C(=O)CCCCCCCCCCNC(=O)[C@@H](CCSC)n3cc(CCO)nn3)CC2)nc(N2CCN(C(=O)CCCCCCCCCCNC(=O)[C@H](CCSC)n3cc(CCO)nn3)CC2)n1,nt,-164.0,2.64*,0.883,nt,11.7
CCN(Cc1nc(-c2ccc(OC)cc2)no1)C(=O)c1ccoc1C,nt,-2.4,1.02,1.02,nt,-2.3
CC(C)C(NC(=O)c1ccccc1)C(=O)NCCc1ccccc1 (stereo unspecified),-23.4,1.7,0.983,1.05,1.2,-5.3
S=C(Nc1ccc(Cl)c(Cl)c1)NC1CCN(Cc2ccccc2)CC1,5.4,-115.2,2.15*,1.17,0.9,-16.8
O=C(/C=C/c1ccco1)NC(=S)Nc1ccc(O)c(-c2nc3ccccc3s2)c1,0.5,53.4*,0.466,1.44,1,-43.7
Cc1ccc(NC(=O)NCCSc2ccc(C)cc2)cc1,-4.8,-153.6,2.54*,1.19,1,-18.6
O=C(O)/C=C/C(=O)N(CC1CCCO1)C1CC(=O)N(c2c(Cl)cccc2Cl)C1=O (stereo unspecified),nt,3.6,0.964,1.07,nt,-6.8
C[C@H]1CN([C@@H](C)CO)C(=O)c2cccc(NC(=O)Nc3ccc(C(F)(F)F)cc3)c2O[C@@H]1CN(C)S(=O)(=O)c1ccc(Cl)cc1,nt,-110.8,2.11*,1.02,nt,-2.0
CCOCC(=O)Nc1cc(Cl)c(OC)cc1OC,3.3,2.6,0.974,0.993,1,0.7
COC(=O)CN=Cc1c(O)n(-c2ccc(Cl)cn2)c(=O)c2ccccc12,-5.8,-2.6,1.03,1.04,1.1,-3.6
CCOP(=O)(OCC)C(NC(=O)Nc1ccc(Cl)cc1)c1ccccc1 (stereo unspecified),2.1,-102.6,2.03*,1.33,1,-33.2
CCOc1ccc(CC(=O)NCC2(N3CCCCC3)CCCCC2)cc1,-4.2,-9.2,1.09,0.839,1,16.1
CC1CC(C)(C)NCCNC(C)CC(C)(C)NCCN1 (stereo unspecified),-176.9,-18.3,1.18,1.04,2.8*,-4.5
